Compound activity (PubChem BioAssay)
These entries were drawn from the full list.
Apaf-1 act: activators of human Apaf-1 apoptosome, primary screen, biochemical, DEVD-Rh110 fluorescence, uHTS; Apaf-1 apoptosome caspase-3 activation; stronger effect = lower value; AID 489031, 2010; activity change, negative = activation, % at 20 µM; 0.31% of 330,000 active; Apoptotic protease-activating factor 1 (Homo sapiens), O14727;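 active = activity change at or below -40% at 20 µM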
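System: Reconstituted apoptosome of Apaf-1, cytochrome c, caspase-9, procaspase-3 | Reagent: dATP, cytochrome c, and (Z-DEVD)2-Rh110 caspase-3 substrate | Times: 30 min compound preincubation and 50 min reaction, both room temperature | Detection: Caspase-3-released Rh110 fluorescence, 540 nm emission, 480 nm excitation | Measure: Caspase-3 activity via Apaf-1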
Rh110 interf act: Rh110 fluorescence interference by putative Apaf-1 activators, confirmation, artefact control for Apaf-1 activator project, biochemical, 20 µM; shares compounds with Apaf-1 act; quenched caspase reaction, Ex480/Em540; fluorescence interference (activity change), % at 20 µM, hits read low; 980 tested, under 10 active;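 active = mean activity change at or below -40% when tested at 20 µM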
Apaf-1 act conf2: Apaf-1 activators, single-dose retest, confirmation, biochemical, fluorescence, DEVD-Rh110, 20 µM; reconstituted apoptosome caspase-3 activity; stronger effect = lower value; 5% of 980 active; shares compounds with Apaf-1 act; activity change, negative = activation, % at 20 µM;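 active = mean activity change at or below -40%, meaning activation of 40% or more, at 20 µM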
An asterisk follows results filed as active; · = no result shown.

SMILES	Apaf-1 act	Rh110 interf act	Apaf-1 act conf2
O=C1C(=O)N(CCN2CCOCC2)C(c2ccccc2)/C1=C(\O)c1ccc2c(c1)OCCO2 (stereo not given)	50	·	·
CCCC(=O)OCCNc1cc(SCc2ccco2)c2nonc2c1[N+](=O)[O-]	57	·	·
COc1ccc(C(=O)Nc2ccc(C(=O)c3ccccc3)cc2)cc1	-385*	-2	2
O=C(O)/C=C/C(=O)c1ccc(O)cc1	-83*	-1	0
C#CCOCCOCCOCCNc1nc(N2CCN(C(=O)CCCCCCCCCCNC(=O)Cn3cc(CCCCCN)nn3)CC2)nc(N2CCN(C(=O)CCCCCCCCCCNC(=O)[C@H]([C@@H](C)CC)n3cc(CCCCN=C(N)N)nn3)CC2)n1	85	·	·
CCOC(=O)CNc1ccc2c(c1)OCO2	40	·	·
O=C(Nc1ccccc1)c1ccc2nc(-c3ccco3)c(-c3ccco3)nc2c1	60	·	·
CN(C)CCCNc1cc(O)c2ncccc2c1	77	·	·
C=C[C@H]1CN2CC[C@H]1C[C@@H]2[C@@H](O)c1ccnc2ccc(OC)cc12	-3	·	·
O=C(C[C@H]1C[C@H](C(=O)N2CCOCC2)[C@@]2(CCC3CCCC3)c3[nH]c4ccc(Cl)cc4c3CCN2C1=O)NCCCn1ccnc1	58	·	·
O=P(CCCCCCCCCP(=O)(c1ccccc1)c1ccccc1)(c1ccccc1)c1ccccc1	53	·	·
CN(C)c1ncc(C2=C(Cl)C(=O)C(N3CCCC3)=C(Cl)C2=O)s1	83	·	·
Cc1cccc(NC(=O)CCNS(=O)(=O)c2cccc3nonc23)c1	-68*	-4	8
CCN1CCN(c2ccc(S(=O)(=O)N3CCCCC3)cc2NC(=O)/C=C/c2cc(OC)ccc2OC)CC1	46	·	·
CCOC(=O)C(=O)Nc1cc(Cl)ccc1C	-54*	11	10
COc1ccc(S(=O)(=O)NNC(=O)c2cc3c4ccccc4n(C)c3s2)cc1	-407*	-3	14
S=C(Nc1cccnc1)Nc1cccc2cnccc12	86	·	·
C[N+]1(C)CCC(=C2c3ccccc3CC(=O)c3sccc32)CC1	57	·	·
COC(=O)c1cc(C)nc2c1C(=O)C(=O)C=C2N1CCOCC1	99	·	·
C#CCOCCOCCOCCNc1nc(N2CCN(C(=O)CCCCCCCCCCNC(=O)[C@H]([C@@H](C)CC)n3cc(CCCCN=C(N)N)nn3)CC2)nc(N2CCN(C(=O)CCCCCCCCCCNC(=O)[C@H](CCCCN)n3cc(C)nn3)CC2)n1	73	·	·
CCOc1ccc(Cc2nnc(SCC(=O)Nc3ccc(C(C)=O)cc3)[nH]c2=O)cc1	-416*	8	22
COc1cccc2nc3cc(C)c(C)cc3nc12	84	·	·
O=C(NC(C(=O)N/N=C/c1cc([N+](=O)[O-])ccc1O)c1n[nH]c(=O)c2ccccc12)c1ccccc1 (stereo not given)	-439*	·	·
COc1ccc(C(=O)N(Cc2ccccc2)c2cccc(C)c2)cc1S(=O)(=O)N1CCOCC1	45	·	·
CC1(C)Cc2ccccc2C2=NNC(=O)C2=N1	62	·	·
SMILES	Apaf-1 act	Rh110 interf act	Apaf-1 act conf2
O=C1C=C(Nc2cccc3cccnc23)c2ccccc2C1=O	47	·	·
FC(F)(F)c1cc(CCN2CCNC[C@H]2Cc2cccc3ccccc23)cc(C(F)(F)F)c1	72	·	·
O=C(NC1(O)C(=O)c2ccccc2C1=O)c1c(Cl)cccc1Cl	96	·	·
CN1CCc2cccc3c2[C@H]1Cc1ccc(O)c(O)c1-3	42	·	·
O/C=c1\ccc2cccc3nc(C(F)(F)F)nc1c23	79	·	·
COc1ccc(-c2cc(=O)oc3cc(OCC(=O)Nc4ccc(CCO)cc4)ccc23)cc1	-55*	0	-20
Cc1cc(N)ccc1N1CCCC1	65	·	·
COc1ccc(C2CC(=O)c3cnc(NC(=O)c4ccco4)nc3C2)cc1 (stereo not given)	-139*	-7	6
Cc1[nH][nH]c(=O)c1C(c1ccc(-c2cccc(C(=O)O)c2)o1)c1c(C)[nH][nH]c1=O	78	·	·
Cc1cc(C)cc(NC(=O)C2CCN(S(C)(=O)=O)CC2)c1	-67*	1	0
O=C(OCc1cc(Cl)ccc1OC(F)F)c1ccc([N+](=O)[O-])o1	66	·	·
CC(/C=C/c1ccc2c(c1)OCO2)=N/NC(=O)c1ccncc1	-42*	-4	4
CNC(=O)c1[nH]cnc1C(=O)Nc1ccc(C)cc1	-205*	4	5
COC(=O)c1[nH]c2cc(C)ccc2c1NC(=O)CN1CCc2cc(OC)c(OC)cc2C1	-176*	-2	12
O=C(NCc1ccc2c(c1)OCO2)Nc1cccc(Cl)c1	-45*	-4	10
COc1cc(OC)c2c(-c3cccc(-c4ccc(CO)cc4)c3)cc(=O)oc2c1	42	·	·
Cc1ccc(C(=O)N/N=C/c2ccc(-c3ccc(Br)cc3[N+](=O)[O-])o2)o1	42	·	·
FC(F)(F)c1cc(CCN2CCNC[C@@H]2Cc2ccccc2)cc(C(F)(F)F)c1	57	·	·
CC1CN(S(=O)(=O)c2cccc(C(=O)N(CCc3ccccc3)Cc3ccccc3)c2)CC(C)O1 (stereo not given)	45	·	·
O=C1Cc2cc([N+](=O)[O-])ccc2N1c1c(Cl)cccc1Cl	43	·	·
CC(=O)c1ccc(OCC(=O)NCC(c2ccco2)N2CCCCC2)cc1 (stereo not given)	-44*	7	13
CCCCCCN(C(=O)CCCCCN1C(=O)NC(c2ccc(-c3ccccc3)cc2)C(C(=O)OCc2ccccc2)=C1C)C(C(=O)NCCCC)c1cccc(C(=O)OC)c1 (stereo not given)	79	·	·
COc1ccc(C2C(C#N)=C(N)Oc3n[nH]c(-c4ccccn4)c32)c(OC)c1OC (stereo not given)	-508*	7	19
Cc1ccc(/C=C/c2onc(C)c2S(=O)(=O)N2CCC(C(=O)N3CCN(C)CC3)CC2)cc1	45	·	·
Cn1/c(=N/NC(=O)c2ccccc2F)sc2ccccc21	-72*	5	2
SMILES	Apaf-1 act	Rh110 interf act	Apaf-1 act conf2
Cc1ccc(NC(=O)CNCc2ccccc2)cc1Br	-48*	11	-9
Cc1nn(Cc2ccc(F)cc2)c(Cl)c1/C=N/NC(=O)c1cccnc1	-49*	-2	10
COc1cc2sc(-c3ccccc3OC)c(-c3ccc(OCCN4CCCCC4)cc3)c2cc1OC	66	·	·
CCCCN(C(=O)c1cccc(S(=O)(=O)N2CCOCC2)c1)c1c(N)n(CCC)c(=O)[nH]c1=O	-84*	0	5
Cc1cc(C(=O)N/N=C/c2c(C)[nH]n(-c3ccccc3)c2=O)n[nH]1	77	·	·
COc1cc(-c2c(C#N)c(=O)[nH]c3c2c(C)nn3-c2ccccc2)ccc1O	42	·	·
CCCc1cc(C(=O)Nc2sc(C(C)=O)c(C)c2C(=O)OCC)no1	-192*	-7	8
COc1ccc(Br)cc1C1CC(=O)N2CN(Cc3ccccc3)CSC2=C1C#N (stereo not given)	78	·	·
COc1ccc(C2CC(c3ccc(OC)cc3)n3nc(NC(=O)c4ccco4)nc3N2)cc1 (stereo not given)	-330*	-8	15
CC1CCCCC1NS(=O)(=O)c1ccc(S(=O)(=O)N2CCN(CCC#N)CC2)cc1 (stereo not given)	-65*	1	9
CC(C)(C)C(=O)[C@@H]1[C@@H]2C(=O)N(c3ccc4c(c3)OCCO4)C(=O)[C@@H]2C2c3ccccc3C=CN21 (stereo not given in full)	62	·	·
CC(=O)NC1=C(NC2CCS(=O)(=O)C2)C(=O)c2ccccc2C1=O (stereo not given)	41	·	·
CN(C)CC/C=C1\c2ccccc2Sc2ccc(Cl)cc21	49	·	·
COc1ccccc1CNC(=O)CN1C(=O)NC(c2ccccc2)(c2ccc(C)c(C)c2)C1=O (stereo not given)	66	·	·
